Screening data: PubChem, Sanford-Burnham Center for Chemical Genomics
SENP8 block-1 – SENP8 protease inhibitors, primary screen, biochemical, luminescence | inhibition, % at 10 µM | purified SENP8, Z-RLRGG-aminoluciferin cleavage | 330,000 compounds, 1.2% hits | AID 2540, 2010; in the data active = inhibition above about 50%
Target sequence (Q96LD8 whole entry, looked up): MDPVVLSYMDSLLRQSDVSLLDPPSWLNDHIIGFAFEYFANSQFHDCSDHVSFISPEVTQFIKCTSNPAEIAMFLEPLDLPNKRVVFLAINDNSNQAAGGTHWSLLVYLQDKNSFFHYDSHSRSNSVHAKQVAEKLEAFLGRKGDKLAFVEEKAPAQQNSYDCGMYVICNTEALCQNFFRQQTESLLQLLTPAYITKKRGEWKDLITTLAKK
SENP7 block – SENP7 protease inhibitors, primary screen, biochemical, luminescence, uHTS | Sentrin-specific protease 7 (Homo sapiens), Q9BQF6 | recombinant SENP7, Z-RLRGG-aminoluciferin luminescence, 40 min | inhibition, % at 5 µM | 330,000 compounds, 1.5% hits | AID 434973, 2010;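 active = inhibition above about 50% at the single test dose, limit read from the data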;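 note: plate controls were DMSO with enzyme for no effect and no enzyme buffer wells for full effect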
UBC13 polyUb – UBC13 polyubiquitin chain formation inhibitors, primary screen, biochemical, TR-FRET, uHTS | inhibition, % at 20 µM | AID 485273, 2010 | Ubiquitin-conjugating enzyme E2 N (Homo sapiens), P61088 | 330,000 compounds, 0.47% hits; in the data active = inhibition above about 45%, passing the limit was not always enough; inconclusive = no clear call, values can overlap the other calls
SENP6 block – SENP6 protease inhibitors, primary screen, biochemical, luminescence, uHTS | AID 2599, 2010 | Sentrin-specific protease 6 (Homo sapiens), Q9GZR1 | 330,000 compounds, 1.8% hits | inhibition, % at 10 µM | Recombinant SENP6 catalytic domain, aminoluciferin luminescence;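 active = inhibition above about 50% at the single tested dose, limit read from the data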;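 note: plate controls were DMSO wells with enzyme for no effect and DMSO wells lacking enzyme for full effect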
Apaf1 inhib – inhibitors of human Apaf-1 apoptosome, primary screen, biochemical, DEVD-Rh110 fluorescence, uHTS; Apoptotic protease-activating factor 1 (Homo sapiens), O14727; reconstituted apoptosome caspase-3 activity; inhibition, % at 20 µM; 330,000 compounds, 0.71% hits; AID 489030, 2010; active = inhibition of at least 40% at 20 µM;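 note: plate controls were DMSO wells for no effect and DEVD-CHO caspase inhibitor wells for full effect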
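Material: biochemical Apaf-1 apoptosome reconstitution. Medium: Hepes buffer, pH 7.5. Also added: cytochrome c activation, bis-DEVD rhodamine 110 substrate. Timing: 30 min compound preincubation, 50 min activation, room temperature. Measured by: rhodamine 110 fluorescence at Ex 480/Em 540 nm.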
SENP8 block-2 – human SENP8 protease inhibitors, primary screen, biochemical, fluorescence, Nedd8 protein substrate, uHTS; Sentrin-specific protease 8 (Homo sapiens), Q96LD8; inhibition, % at 20 µM; 360,000 compounds, 0.64% hits; recombinant SENP8; in the data active = inhibition mostly above about 40%, no sharp cut-off; inactive = mostly below about 27%
Casp3 UBC13 ctr – CASP3 inhibitor validation, counterassay for project on UBE2N polyubiquitination blockers, biochemical, one dose; shares compounds with UBC13 polyUb; Recombinant caspase-3, Caspase-Glo 3/7 luminescence, 60 min; inhibition, % at 20 µM; 1,400 compounds, 4% hits;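 active = mean inhibition across replicates above about 26%, limit read from the data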;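 note: plate controls were DMSO with caspase-3 for no effect and DMSO wells lacking enzyme for full effect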
Target sequence (P42574 whole entry, looked up): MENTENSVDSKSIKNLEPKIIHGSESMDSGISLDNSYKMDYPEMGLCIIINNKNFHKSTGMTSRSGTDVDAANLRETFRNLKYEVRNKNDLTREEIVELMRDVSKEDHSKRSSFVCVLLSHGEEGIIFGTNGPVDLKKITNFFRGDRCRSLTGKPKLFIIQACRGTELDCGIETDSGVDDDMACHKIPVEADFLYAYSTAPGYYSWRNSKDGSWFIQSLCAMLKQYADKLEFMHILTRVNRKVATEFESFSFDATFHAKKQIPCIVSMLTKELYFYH
UBC13 confirm – UBC13 polyubiquitination inhibitors, single-point retest, confirmation, biochemical, TR-FRET, single concentration | shares compounds with UBC13 polyUb | inhibition, % at 10 µM | 1,400 compounds, 68% hits; in the data active = inhibition above about 45%; inconclusive = no clear call, values can overlap the other calls
* hit, by the source's call; ? = inconclusive; nt = not tested or not shown. Hits are enriched below; roughly 3% of the tested compounds scored in any of these assays.

SMILES	SENP8 block-1	SENP7 block	UBC13 polyUb	SENP6 block	Apaf1 inhib	SENP8 block-2	Casp3 UBC13 ctr	UBC13 confirm
Nc1[nH]c(C(=O)c2ccccc2)c(-c2ccc(Cl)cc2)c1C(=O)NCc1ccco1	nt	nt	nt	nt	nt	10	nt	nt
C[C@@H](O)C1NC(=O)[C@H](CCCCN)NC(=O)c2cc([N+](=O)[O-])cc(F)c2NCCCC[C@@H](C(N)=O)NC1=O (some centres undefined)	7	-2	96*	10	-6	16	0	101*
COc1cc(C(=O)Nc2cccc(S(=O)(=O)N3CCCC3)c2)cc(OC)c1C	0	5	75*	-1	-6	4	0	70*
CCCCN(C(=O)c1ccc(N2C(=O)c3ccccc3C2=O)cc1)c1c(N)n(CC(C)C)c(=O)[nH]c1=O	-12	-7	-6	-10	3	15	nt	nt
O=C1c2cc(Cl)ccc2OC2(CCNCC2)C12CC(c1ccc(Cl)cc1)=NO2 (centres undefined)	-5	-5	48*	-4	20	15	3	41
CN(c1ccccc1)S(=O)(=O)c1cccc(NC(=O)CCNC(=O)c2ccco2)c1	nt	nt	nt	nt	nt	6	nt	nt
CCc1cc2c(=O)n(-c3ccccc3)c(=S)[nH]c2s1	4	2	48*	-6	-18	12	2	?
O=C(CSc1nc2c(cnn2-c2cccc(Cl)c2)c(=O)[nH]1)NCC1CCCO1 (centres undefined)	-10	-3	-26	-7	5	4	nt	nt
CC(c1ccco1)N(C(=O)COc1ccc(Cl)cc1Cl)c1ccccn1 (centres undefined)	6	-3	0	-1	9	9	nt	nt
CN1N=C(C(=O)N2CCc3c([nH]c4ccccc34)C2c2c(F)cccc2Cl)CCC1=O (centres undefined)	0	7	1	6	-1	7	nt	nt
CNS(=O)(=O)c1ccc(CNC[C@H]2O[C@@H](n3cc(C)c(=O)[nH]c3=O)C[C@@H]2O)cc1	nt	nt	nt	nt	nt	10	nt	nt
O=C(NC1(C(F)(F)F)N=C2SCCN2C1=O)c1cccnc1 (centres undefined)	-2	0	48*	-3	1	14	-3	-8
CCn1c(=O)cc(SCC(=O)N2CCN(Cc3ccc4c(c3)OCO4)CC2)c2ccccc21	-3	1	61*	-16	-7	-15	-2	?
COC(=O)c1c(NC(=O)c2ccccc2C(=O)O)sc2c1CCC2	13	-4	-3	20	-8	-38	nt	nt
CCN(CC(=O)Nc1c(F)cccc1F)C(=O)CCOc1ccccc1	-12	-13	55*	-21	3	7	2	-4
COc1ccc(CCN(C)C(=O)c2ccc(COc3ccccc3)o2)cc1OC	-11	-7	46*	3	66*	9	-3	82*
CCOCC(=O)Nc1cc(C(=O)Nc2ccccc2)ccc1Cl	14	33	-3	26	-10	29	nt	nt
CCOc1ccc(S(=O)(=O)NCCC(=O)NCC2(N3CCCCC3)CCCCC2)cc1	-3	0	5	-10	12	1	nt	nt
C/C(=N\Nc1cccc2cccnc12)c1ccc(N)cc1	-3	7	-2	-4	4	-6	nt	nt
CCOc1ccc(NC(=O)/C=C/c2ccccc2)c([N+](=O)[O-])c1	-8	14	0	-14	0	32	nt	nt
COc1ccc(S(=O)(=O)Nc2cccc3c2O[C@@H](CN(C)Cc2ccc(C(=O)O)cc2)[C@@H](C)CN([C@H](C)CO)C3=O)cc1	9	9	-4	-11	8	4	nt	nt
O=C1/C(=C/c2ccccn2)SC(=S)N1N1CCOCC1	2	2	-3	-3	-12	22	nt	nt
Cn1c2ccccc2c2c(=O)oc3ccccc3c21	nt	-5	nt	nt	13	-183	nt	nt
O=C(CCCCCN1C(=O)c2ccccc2C1=O)NCCc1nc2ccccc2[nH]1	-6	-14	56*	-2	15	16	0	53*
Cn1c(=O)cc(SCC(=O)N2CCN(C3CCCCC3)CC2)c2ccccc21	-9	-10	66*	-12	-2	-29	-2	?
SMILES	SENP8 block-1	SENP7 block	UBC13 polyUb	SENP6 block	Apaf1 inhib	SENP8 block-2	Casp3 UBC13 ctr	UBC13 confirm
CCOc1ccc(OCC)c(NS(=O)(=O)c2ccc3c(c2)CCN3C(=O)C2CCC2)c1	-2	1	-2	-4	13	6	nt	nt
O=C(Nc1ccccc1Cl)C1CCCN(c2ncnc3c2nc2n3CCCCC2)C1 (centres undefined)	13	-3	14	0	9	5	nt	nt
Oc1ccc2ccccc2c1CNc1ccccn1	7	6	56*	-1	1	12	-2	49*
O=C1Cc2ccccc2Sc2ccc(O)cc21	-14	-3	51*	-21	-5	-202	-1	42
CC1CC(C)CN(CCCNC(=O)C2CCN(c3ncnc4c3sc3cccc(F)c34)CC2)C1 (centres undefined)	5	5	48*	-3	2	nt	-2	54*
CCn1c(=O)cc(SCC(=O)NCCCN2CCN(c3ccc(F)cc3)CC2)c2ccccc21	10	6	92*	11	-3	-11	0	?
Nc1cc(OC(=O)c2c(F)cccc2Cl)nn1S(=O)(=O)c1ccccc1	-8	-9	-2	-36	13	15	nt	nt
Cc1cnc(Nc2nc3ccccc3o2)nc1C(=O)Nc1cccc(C(F)(F)F)c1	-3	4	-11	10	4	2	nt	nt
Cc1ccc(-c2csc3nc(SCC(=O)N(C)C)n(Cc4ccccc4)c(=O)c23)cc1	-1	2	1	-1	16	-1	nt	nt
O=C(CCc1nnc2ccc(N3CCCC3)nn12)Nc1ccc(F)c(F)c1	-8	11	50*	-9	-4	-20	-3	?
CC1CCCCN1CCNC(=O)c1ccc2c(=O)n(Cc3ccc(Cl)cc3)c(=S)[nH]c2c1 (centres undefined)	-9	1	49*	0	37	-6	-1	61*
CCOn1c(SCC)nc2ccccc2c1=O	-5	1	6	-12	-15	9	nt	nt
